# Screening data from PubChem.
# An excerpt weighted towards active compounds, which were near 2.3% of everything screened.
# UBC13 polyUb: inhibitors of human UBC13 polyubiquitin chain formation; actives 0.47% (n = 330,000); P61088; inhibition, % at 20 µM; TR-FRET; in the data active means inhibition above about 45%, passing the limit was not always enough
# Fh CTSL1 inh: cathepsin L1 inhibition, PFM18AAP counter-screen; recombinant F. hepatica cathepsin L1, Z-Leu-Arg-MCA fluorescence; inhibition, % at 5.96 µM; actives 0.49% (n = 300,000); AID 1906;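 active means inhibition above the mean of all tested compounds plus 3 SD, set per screening campaign, cut at about 17% in these data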;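 further: 0% = plate median of test compound wells and 100% = 1 µM Z-Phe-Ala-diazomethylketone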
# UCH37 DUB inh: blocks the human deubiquitinase UCH37. Q9Y5K5. purified proteasome/UCH37, Ub-AMC cleavage fluorescence. inhibition, % (concentration not given with the values). actives 0.33% (n = 330,000). AID 588478;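 active means mean inhibition over replicate wells above about 20%, limit read from the data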;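 further: 0% = compound-free wells with enzyme and 100% = wells lacking proteasome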
#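 Test system – human UCH37 enzyme supplied as purified proteasome complex · Incubation – 30 min preincubation with enzyme, 25 min cleavage at room temperature · Detection – AMC fluorescence from Ub-AMC cleavage, excitation 355 nm, emission 460 nm · Benchmarks – no-proteasome wells (full inhibition) and compound-free wells (no inhibition)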
# PP1 inh: PP1-alpha (human) inhibition in PP5 counter-screen; P62136; purified PP1alpha, OMFP fluorescence; inhibition, % at 6.7 µM; actives 0.9% (n = 320,000);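 active means inhibition above the mean inhibition of all tested compounds plus 3 SD, computed separately for each screening campaign, cut at about 15% in these data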
# PREPL inhibitor: inhibits the human prolyl oligopeptidase-like enzyme; actives 0.68% (n = 320,000); recombinant PREPL, fluorescence polarization activity-based probe; inhibition, % at 5.96 µM; AID 2751;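 further: 0% = enzyme with DMSO and 100% = wells lacking enzyme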
# Target sequence (Q4J6C6 whole entry, looked up): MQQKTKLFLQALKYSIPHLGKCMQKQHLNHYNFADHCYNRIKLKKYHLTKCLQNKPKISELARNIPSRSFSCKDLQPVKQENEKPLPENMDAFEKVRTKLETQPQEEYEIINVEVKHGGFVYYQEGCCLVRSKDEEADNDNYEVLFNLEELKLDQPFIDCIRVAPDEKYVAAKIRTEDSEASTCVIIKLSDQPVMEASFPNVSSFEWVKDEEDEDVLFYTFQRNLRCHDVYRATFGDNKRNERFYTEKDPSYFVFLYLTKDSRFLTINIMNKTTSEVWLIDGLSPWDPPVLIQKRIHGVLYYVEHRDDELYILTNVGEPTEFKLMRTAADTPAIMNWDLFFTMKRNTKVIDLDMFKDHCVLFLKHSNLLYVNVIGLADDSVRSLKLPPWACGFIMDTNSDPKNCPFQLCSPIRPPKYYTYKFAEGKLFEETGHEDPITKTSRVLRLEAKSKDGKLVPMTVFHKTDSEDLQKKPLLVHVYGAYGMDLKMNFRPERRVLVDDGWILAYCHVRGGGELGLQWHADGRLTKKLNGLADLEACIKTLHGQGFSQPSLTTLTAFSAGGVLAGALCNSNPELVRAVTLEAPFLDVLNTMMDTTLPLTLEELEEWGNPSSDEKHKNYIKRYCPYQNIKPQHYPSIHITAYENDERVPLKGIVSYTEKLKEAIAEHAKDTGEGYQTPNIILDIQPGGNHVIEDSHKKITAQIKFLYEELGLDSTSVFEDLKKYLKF
# PP5 primary: inhibitors of human protein phosphatase 5 (PP5) | P53041 | purified PP5c, OMFP substrate fluorescence | inhibition, % at 6.7 µM | actives 0.18% (n = 320,000) | AID 1987;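 active means inhibition above the campaign's mean inhibition across all tested compounds plus 3 SD, cut at about 9.5% in these data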;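 further: 0% = DMSO only and 100% = 100 µM cantharidin control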
# PREPL inh cf: confirmation of human PREPL enzyme inhibitors. shares compounds with PREPL inhibitor. actives 67% (n = 2,000). recombinant PREPL, fluorescence polarization activity probe. AID 2803. inhibition, % at 5.96 µM;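 further: 0% = protein with DMSO and 100% = wells lacking protein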
# * = called active by the depositor; i = inactive; . = no result shown. Unless noted, no stated cut-off is given here; in the data, active means inhibition above about 43%; inactive means the rest.
SMILES,UBC13 polyUb,Fh CTSL1 inh,UCH37 DUB inh,PP1 inh,PREPL inhibitor,PP5 primary,PREPL inh cf
Cc1ccc(-n2c(-c3ccccc3)cc(C=NNC(=O)CC#N)c2-c2ccccc2)cc1,.,.,-24,.,.,.,.
O=C(O)c1ccccc1C=NNC(=O)C1CCCCC1,.,.,4,.,.,.,.
CC1(C)C(=O)N(c2ccccc2)C1c1ccccc1O (stereo not drawn),4,-5,1,-2,-4,2,.
COc1cccc(C2CC(c3ccc(F)cc3)Nc3nc(N)nn32)c1 (stereo not drawn),7,-2,1,0,44*,0,46*
O=C(CSc1nnc(-c2ccncc2)o1)Oc1ccccc1,10,-21,-4,2,0,1,.
O=C(CCN1C(=O)C2CCCCC2C1=O)N1CCN(S(=O)(=O)c2cccc(F)c2)CC1 (stereo not drawn),8,-5,-1,-5,10,0,.
COc1ccc(C=NNC(=O)NC23CC4CC(CC(C4)C2)C3)c(OC)c1,.,.,1,.,.,.,.
O=C(O)c1ccc(NC(=O)C2C3CCC(C3)C2C(=O)O)cc1 (stereo not drawn),-1,3,3,-3,13,2,.
COc1cc(/C=C2\SC(=Nc3ccc(O)cc3)NC2=O)cc(OC)c1OC,12,-4,4,-5,12,-1,.
Nc1nc(N)c(N=Nc2ccc(S(N)(=O)=O)cc2)c(=O)[nH]1,-34,1,.,-2,-2,-1,.
Cc1ccc(OCC(=O)O/N=C(\N)Cc2ccc(Cl)cc2)cc1,-3,-17,3,1,-1,2,.
O=[N+]([O-])c1cccc(C=NNc2nc(N3CCCCC3)nc(N3CCCCC3)n2)c1,.,.,4,.,.,.,.
COCCCN=C1NN=C(c2cc(C)n(-c3ccccc3)c2C)CS1,-7,-4,0,9,0,4,.
Cc1ccc(C2CC(c3ccc(C)cc3)n3nc(N)nc3N2)cc1 (stereo not drawn),8,3,-1,0,53*,0,48*
COc1cc(C=NNC(=O)c2cccc(N3CCCC3=O)c2)ccc1O,.,.,10,.,.,.,.
COC(=O)C1=C(C(=O)OC)[C@@H]2N(C)c3ccccc3[C@@]23C[C@@H](C(=O)OC)N(C(=O)c2cccs2)C3=N1,-3,-2,2,-1,-1,3,.
CCn1c(C=Nc2nc3ccccc3n2C)nc2ccccc21,.,.,-1,.,.,.,.
C[n+]1ccccc1/C=C/c1cc(Br)ccc1O,-21,-3,9,4,44*,1,30
O=C(NCCc1c[nH]c2ccccc12)OCCCCOC(=O)NCCc1c[nH]c2ccccc12,45,0,1,0,61*,5,30
CCOc1ccccc1Nc1nc(-c2sc(NC(=O)c3cccc(Cl)c3)nc2C)cs1,0,1,3,9,6,5,.
O=C(C[C@@H]1C/C=C\C[C@@H](Cc2ccc(F)cc2)C(=O)OC[C@H]2CCCN2C1=O)N[C@H](CO)Cc1ccccc1,2,.,-1,.,45*,.,47*
CCCCCNC(=O)c1ccc2c(=O)[nH]c3c(C(=O)NCC4CCCO4)sc(=S)n3c2c1 (stereo not drawn),-8,12,9,0,61*,2,57*
CON=C(C(=O)O)c1csc(NN=C(C)C)n1,.,.,6,.,.,.,.
COC(=O)CCC(=O)OC1(C)C(=O)C2=CN(CC3CC3)C(c3ccc(OC)cc3)=CC2=C(Br)C1=O (stereo not drawn),-87,0,4,17*,69*,7,56*
Clc1cc(Br)ccc1OCCOCCN1CCCC1,1,-2,2,3,18,0,.
SMILES,UBC13 polyUb,Fh CTSL1 inh,UCH37 DUB inh,PP1 inh,PREPL inhibitor,PP5 primary,PREPL inh cf
COC(=O)c1c(Cl)c2n3ccccc3c(C)c(-c3ccccc3)c-2c1C(=O)OC,-27,2,4,2,49*,5,27
COC(=O)c1sccc1-c1ccc(/C=N/OC(=O)c2ccccc2)o1,-9,0,.,2,43*,5,38
CC1=NN(c2nc(-c3ccc(C#N)cc3)cs2)C(=O)C1,-16,-1,3,0,-4,-1,.
COc1cc(C=NNc2ccc(S(N)(=O)=O)cc2)cc(OC)c1OC,.,.,4,.,.,.,.
O=C(C1=C[C@@H](c2ccc(Br)cc2)C[C@@H](OCCCCO)O1)N1CCN(Cc2ccc3c(c2)OCO3)CC1,23,3,30*,2,67*,6,59*
CCC(CO)[n+]1c(C)cc(/C=C2\Sc3ccccc3N2Cc2ccccc2)cc1C (stereo not drawn),.,6,18,14,77*,1,73*
Cc1cccc(-n2c(C)cc(C=NNC(=O)c3cccc([N+](=O)[O-])c3C)c2C)c1,.,.,0,.,.,.,.
COc1cccc(C=Nn2cnc3c(cnn3-c3ccccc3)c2=O)c1,.,.,6,.,.,.,.
Cc1ccc2c(c1)c(C)cc[n+]2Cc1ccccc1,14,-3,-11,-1,50*,-1,29
CCN(CC)CCC(c1cc(OC)c(OC)c(OC)c1)c1c(O)cc(OC)cc1OC (stereo not drawn),13,-5,1,1,45*,0,47*
Cc1nc2ccc(NC(=O)N3CCCCC3)cc2nc1C,2,0,-130,-3,2,-1,.
CCOC(=O)N1CCC(NC(=O)C2CCN(C(=O)c3cc4oc(C)cc4n3Cc3c(F)cccc3Cl)CC2)CC1,8,4,5,-2,55*,1,52*
Cc1ccccc1C1CC(c2ccc(F)cc2)Nc2nc(N)nn21 (stereo not drawn),3,2,0,1,44*,1,41
Cc1ccc(C(=O)Oc2coc(CSc3nnc(NC(=O)c4cccs4)s3)cc2=O)cc1,-3,1,-11,-2,76*,0,85*
Cc1ccccc1OCC(=O)Nc1ccc(N2CCN(C(=O)c3ccco3)CC2)cc1,-8,-3,1,0,58*,5,48*
O=[N+]([O-])c1cc(S(=O)(=O)Nc2ccc(Cl)cc2)ccc1NN=Cc1ccncc1,.,.,6,.,.,.,.
Cc1sc(NC(=O)c2ccccc2)c(C(c2ccc(Cl)cc2)N2CCN(CCO)CC2)c1C (stereo not drawn),31,-7,-12,2,48*,3,41
CCN(CC)CCCN1C=C2C(=O)C(C)(OC(=O)C3CCCC3)C(=O)C=C2C=C1c1ccsc1 (stereo not drawn),-90,-4,2,8,43*,3,25
COc1cc2c(cc1OC)C(c1ccc(Br)cc1)N(C(=O)c1ccccc1C(=O)O)CC2 (stereo not drawn),-18,-2,6,1,-9,1,.
CCCC(=O)N1CCN(c2ccc(NC(=O)c3cc4ccccc4o3)cc2Cl)CC1,-14,4,-2,4,45*,3,36
